Published values of several laboratories.
Each line is one published result; the experiments were not run side by side.
Target: Serine/threonine-protein kinase PLK1 (PLK1, Homo sapiens, UniProt P53350)

SMILES | read-out | mode | technique | tested at | quantity | value
CCCCC(=O)Nc1ccc(-c2ccc3ncn(CCC)c(=O)c3c2)cn1 | binding |  | competition with immobilised ligand | 0.5 µM | remaining binding | 100%
N#Cc1ccc(NC(=O)Nc2ccccc2)cc1 | cell-free assay |  | competition with immobilised ligand | 25 µM | remaining binding | 93%
COc1ccc2oc(-c3ccc4nc(N)oc4c3)c/c(=N\c3ccccc3NC(=O)CCN)c2c1 | binding |  |  | 1 µM | remaining binding | 98%
CC#CC(=O)N1CCC[C@H]1c1nc(-c2ccc(C(=O)Nc3ccccn3)cc2)c2c(N)nccn12 | enzyme activity | inhibitor |  | 1 µM | inhibition | 36%
Cc1ccc(NC(=O)c2ccnc(C(F)(F)F)c2)cc1-c1cc(OCCO)nc(N2CCOCC2)c1 | binding |  |  | 1 µM | remaining binding | 94%
C1=C/COCc2cc(ccc2OCCN2CCCC2)Nc2nccc(n2)-c2cccc(c2)COC/1 | binding |  |  | 0.1 µM | remaining binding | 100%
C=CC(=O)N1CCC([C@@H]2CCNc3c(C(N)=O)c(-c4ccc(Oc5ccccc5)cc4)nn32)CC1 | enzyme activity | inhibitor |  | 1 µM | inhibition | 31%
COc1ccc2[nH]c3c4[nH]c5ccc(OC)cc5c4c4c(c3c2c1)C(=O)NC4=O | binding |  |  | 1 µM | remaining binding | 90%
